Here are results for 15 molecules from ChEMBL document CHEMBL2346583, “Synthesis of new fluorinated, 2-substituted 5-pyrrolidinylsulfonyl isatin derivatives as caspase-3 and caspase-7 inhibitors: nonradioactive counterparts of putative PET-compatible apoptosis imaging agents” (Bioorg Med Chem, 2013).

What is called IC50 is the midpoint of a concentration-inhibition curve.

The target of one test is T1, Caspase-1 (Homo sapiens, UniProt P29466).
T1 sequence (P29466 whole entry): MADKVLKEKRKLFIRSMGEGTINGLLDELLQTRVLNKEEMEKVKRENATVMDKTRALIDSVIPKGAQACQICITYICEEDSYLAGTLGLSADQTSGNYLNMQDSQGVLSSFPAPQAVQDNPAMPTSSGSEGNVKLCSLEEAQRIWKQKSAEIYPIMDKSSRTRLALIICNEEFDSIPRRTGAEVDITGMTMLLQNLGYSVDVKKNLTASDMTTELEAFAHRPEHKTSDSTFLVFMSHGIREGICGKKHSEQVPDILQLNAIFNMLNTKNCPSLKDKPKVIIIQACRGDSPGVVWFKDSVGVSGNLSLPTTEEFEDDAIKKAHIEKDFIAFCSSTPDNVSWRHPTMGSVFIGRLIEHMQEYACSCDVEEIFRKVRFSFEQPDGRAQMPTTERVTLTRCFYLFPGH
As to the kind of experiment: Inhibition of human recombinant caspase 1 assessed as decrease in AMC release using Ac-Tyr-Val-Ala-Asp-AMC as substrate preincubated with enzyme for 10 mins prior to substrate addition measured after 10 mins by fluorescence microplate analysis. In short, it runs like this: (§1)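 Recombinant human caspase at 0.5 units per assay (defined as 500 pmol substrate converted in 60 min), diluted in reaction buffer. Compounds in DMSO, tested at final concentrations from 500 µM down to 5 pM in tenfold steps. Enzyme and compound pre-incubated for 10 min at 37 °C. AMC peptide substrate then added to a final 10 µM and reacted for 10 min. IC50 obtained by nonlinear regression.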

The next test addresses T2, Caspase-7 (Homo sapiens, UniProt P55210).
T2 sequence (P55210 whole entry): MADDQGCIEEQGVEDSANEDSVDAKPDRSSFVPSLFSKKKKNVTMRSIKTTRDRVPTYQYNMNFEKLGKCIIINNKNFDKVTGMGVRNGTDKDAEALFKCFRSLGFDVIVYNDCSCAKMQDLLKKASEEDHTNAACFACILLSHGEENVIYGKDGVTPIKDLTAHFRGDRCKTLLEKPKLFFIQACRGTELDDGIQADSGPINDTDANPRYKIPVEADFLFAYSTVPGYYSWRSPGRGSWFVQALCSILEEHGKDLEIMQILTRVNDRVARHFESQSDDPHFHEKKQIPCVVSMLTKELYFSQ
In words: Inhibition of human recombinant caspase 7 assessed as decrease in AMC release using Ac-Asp-Glu-Val-Asp-AMC as substrate preincubated with enzyme for 10 mins prior to substrate addition measured after 10 mins by fluorescence microplate analysis. A digest of the protocol:
as §1

The next test addresses T3, Caspase-6 (Homo sapiens, UniProt P55212).
T3 sequence (P55212 whole entry): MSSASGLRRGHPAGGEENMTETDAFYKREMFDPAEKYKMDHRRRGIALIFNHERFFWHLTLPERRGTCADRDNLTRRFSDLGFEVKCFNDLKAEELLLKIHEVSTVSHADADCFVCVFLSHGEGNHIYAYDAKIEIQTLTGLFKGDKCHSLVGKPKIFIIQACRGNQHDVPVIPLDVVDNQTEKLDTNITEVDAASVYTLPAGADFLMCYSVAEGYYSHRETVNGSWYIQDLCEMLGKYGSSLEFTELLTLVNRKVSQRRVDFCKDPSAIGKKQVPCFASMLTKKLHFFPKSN
As to the kind of experiment: Inhibition of human recombinant caspase 6 assessed as decrease in AMC release using Ac-Val-Glu-Ile-Asp-AMC as substrate preincubated with enzyme for 10 mins prior to substrate addition measured after 10 mins by fluorescence microplate analysis. A digest of the protocol:
as §1

A further test deals with T4, Caspase-3 (Homo sapiens, UniProt P42574).
T4 sequence (P42574 whole entry): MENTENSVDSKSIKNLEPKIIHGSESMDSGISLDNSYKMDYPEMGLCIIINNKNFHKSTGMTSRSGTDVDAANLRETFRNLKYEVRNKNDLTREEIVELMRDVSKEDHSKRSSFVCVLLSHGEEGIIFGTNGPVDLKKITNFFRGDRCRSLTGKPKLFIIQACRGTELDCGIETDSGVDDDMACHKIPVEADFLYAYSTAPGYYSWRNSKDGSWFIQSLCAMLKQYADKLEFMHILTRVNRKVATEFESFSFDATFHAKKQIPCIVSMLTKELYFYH
In words: Inhibition of human recombinant caspase 3 assessed as decrease in AMC release using Ac-Asp-Glu-Val-Asp-AMC as substrate preincubated with enzyme for 10 mins prior to substrate addition measured after 10 mins by fluorescence microplate analysis. A digest of the protocol:
as §1

On to `COCC[C@@H]1CCCN1S(=O)(=O)c1ccc2c(c1)C(=O)C(=O)N2`, for which the half-inhibitory concentration (IC50) was 12100 nM on Caspase-1, 540 nM on Caspase-7, above 500000 nM on Caspase-6 and 349 nM at Caspase-3.
Taken in the same sequence, the figures for `CCCCN1C(=O)C(=O)c2cc(S(=O)(=O)N3CCC[C@H]3CCOC)ccc21` were 15500 nM, 24.6 nM, above 500000 nM and 94.3 nM.
On the same counts, the results for `COCC[C@@H]1CCCN1S(=O)(=O)c1ccc2c(c1)C(=O)C(=O)N2CCCCF` are 7340 nM, 12.3 nM, 1030 nM and 92.3 nM.
Taken in the same sequence, the figures for `CCOC[C@@H]1CCCN1S(=O)(=O)c1ccc2c(c1)C(=O)C(=O)N2` were above 500000 nM, 13.2 nM, above 500000 nM and 1120 nM.
As for `CCCCN1C(=O)C(=O)c2cc(S(=O)(=O)N3CCC[C@H]3COCC)ccc21`, the half-inhibitory concentration (IC50) on Caspase-1 stood at 18400 nM; at Caspase-7, 64.6 nM; at Caspase-6 it was 2610 nM; at Caspase-3, 25.6 nM.
`CCOC[C@@H]1CCCN1S(=O)(=O)c1ccc2c(c1)C(=O)C(=O)N2CCCCF`: the IC50 at Caspase-1 was above 500000 nM; on Caspase-7, 218 nM; on Caspase-6, above 500000 nM; on Caspase-3 it was 365 nM.
For the molecule `O=C1Nc2ccc(S(=O)(=O)N3CCC[C@H]3COCCF)cc2C1=O`, the IC50 at Caspase-1 is 18400 nM; at Caspase-7 it was 1330 nM; at Caspase-6 it was above 500000 nM; on Caspase-3 it was 346 nM.
On the same counts, the results for `CCCCN1C(=O)C(=O)c2cc(S(=O)(=O)N3CCC[C@H]3COCCF)ccc21` are 24700 nM, 39.6 nM, above 500000 nM and 4.79 nM.
Taken in the same sequence, the figures for `O=C1C(=O)N(CCCCF)c2ccc(S(=O)(=O)N3CCC[C@H]3COCCF)cc21` were 45800 nM, 9.68 nM, above 500000 nM and 74.3 nM.
On the same counts, the results for `O=C1Nc2ccc(S(=O)(=O)N3CCC[C@H]3COCC(F)(F)F)cc2C1=O` are 14700 nM, 1420 nM, above 500000 nM and 1060 nM.
On to `CCCCN1C(=O)C(=O)c2cc(S(=O)(=O)N3CCC[C@H]3COCC(F)(F)F)ccc21`, for which the half-maximal inhibitory concentration (IC50) is 25900 nM on Caspase-1, 7.47 nM at Caspase-7, above 500000 nM at Caspase-6 and 46.8 nM at Caspase-3.
Take `O=C1C(=O)N(CCCCF)c2ccc(S(=O)(=O)N3CCC[C@H]3COCC(F)(F)F)cc21`: the IC50 was 30700 nM at Caspase-1, 265 nM at Caspase-7, above 500000 nM on Caspase-6 and 149 nM on Caspase-3.
On the same counts, the results for `COCCCC1CCCN1S(=O)(=O)c1ccc2c(c1)C(=O)C(=O)N2` (racemic) are 11600 nM, 125 nM, above 500000 nM and 1580 nM.
Taken in the same sequence, the figures for `CCCCN1C(=O)C(=O)c2cc(S(=O)(=O)N3CCCC3CCCOC)ccc21` (racemic) were above 500000 nM, 515 nM, above 500000 nM and 170 nM.
Taken in the same sequence, the figures for `COCCCC1CCCN1S(=O)(=O)c1ccc2c(c1)C(=O)C(=O)N2CCCCF` (racemic) were above 500000 nM, 33.7 nM, above 500000 nM and 184 nM.
